# Screening results (PubChem BioAssay)
# MEKK3 PB1 HTS: raises or lowers MEK5 binding to the human MEKK3 PB1 domain | Q99759 | AID 1529 | binding response (% of control), % at 10 µM | bead-based flow cytometry, Alexa488-MEK5 binding to MEKK3; actives lie on both sides; 0 = blocked by unlabeled MEK5, 100 = vehicle | 1.4% of 290,000 active;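 active means binding response more than 3 SD above or below the average of its plate-row segment, actives on both sides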;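 further: Alexa488 bead fluorescence after subtracting the streptavidin-only scavenger bead signal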
# MEKK2 mut-MEK5: signal of MEK5 binding to mutant human MEKK2 PB1 domain; bead flow cytometry, Alexa488-MEK5 binding to MEKK2 mutant; percent response, % at 10 µM; 0.35% of 290,000 active; in the data active means percent response above about 24%, passing the limit was not always enough
# UBC13 inh: inhibitors of human UBC13 polyubiquitin chain formation. 0.47% of 330,000 active. inhibition, % at 20 µM. P61088. TR-FRET; in the data active means inhibition above about 45%, passing the limit was not always enough
# Target sequence (P61088 whole entry, looked up): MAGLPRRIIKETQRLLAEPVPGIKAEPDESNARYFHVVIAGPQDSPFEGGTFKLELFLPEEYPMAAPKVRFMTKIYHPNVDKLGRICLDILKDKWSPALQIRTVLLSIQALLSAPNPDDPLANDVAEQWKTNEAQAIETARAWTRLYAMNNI
# MEKK2wt PB1 HTS: raises or lowers MEK5 binding to wildtype human MEKK2 PB1 domain; Q9Y2U5; bead flow cytometry, Alexa488-MEK5 binding to MEKK2 WT; actives lie on both sides; binding response (% of control), % at 10 µM; 1.1% of 290,000 active; AID 1531; in the data active means binding response below about 67% or above about 130%
# Apaf1 inhib: inhibitors of human Apaf-1 apoptosome; inhibition, % at 20 µM; O14727; reconstituted apoptosome caspase-3 activity, DEVD-Rh110 fluorescence; 0.71% of 330,000 active; active means inhibition of at least 40% at 20 µM;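 further: plate controls were DMSO wells for no effect and DEVD-CHO caspase inhibitor wells for full effect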
#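 detection = Rh110 fluorescence intensity | test system = biochemical Apaf-1 apoptosome reconstitution | also added = cytochrome c and DEVD-Rh110 substrate | schedule = 30 min plus 50 min, RT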
# UCH37 inh: blocks the human deubiquitinase UCH37; AID 588478; Q9Y5K5; purified proteasome/UCH37, Ub-AMC cleavage fluorescence; 0.33% of 330,000 active; inhibition, % (concentration not given with the values);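 active means mean inhibition over replicate wells above about 20%, limit read from the data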;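 further: 0% = compound-free wells with enzyme and 100% = wells lacking proteasome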
# Target sequence (Q9Y5K5 whole entry, looked up): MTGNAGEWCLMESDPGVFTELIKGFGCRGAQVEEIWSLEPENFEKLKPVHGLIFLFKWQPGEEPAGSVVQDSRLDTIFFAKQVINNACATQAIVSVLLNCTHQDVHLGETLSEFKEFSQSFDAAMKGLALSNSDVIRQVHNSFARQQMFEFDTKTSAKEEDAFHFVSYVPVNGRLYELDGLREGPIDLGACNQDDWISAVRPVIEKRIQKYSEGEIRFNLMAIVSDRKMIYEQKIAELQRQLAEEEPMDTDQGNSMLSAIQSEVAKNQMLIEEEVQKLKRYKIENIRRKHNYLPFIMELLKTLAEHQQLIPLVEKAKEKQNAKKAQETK
#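 System: Proteasome-associated human UCH37 deubiquitinase; Input: 0.15 nM proteasome in added enzyme buffer; Also added: Ub-AMC substrate from 1 µM stock; Incubation: 30 min compound-proteasome preincubation then 25 min substrate reaction, room temperature; Detection: fluorescence, ex 355 nm, em 460 nm; Read-out: % inhibition of Ub-AMC cleavage fluorescence; Benchmarks: no-proteasome and no-compound wells.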
# * hit, by the source's call; i = inactive; . = no result shown; [ ] = another dose, or the depositor's remark. Shown are actives, neighbours in structure and some others; about 3% of the full set was active somewhere.
SMILES,MEKK3 PB1 HTS,MEKK2 mut-MEK5,UBC13 inh,MEKK2wt PB1 HTS,Apaf1 inhib,UCH37 inh
COC(=O)c1sccc1NC(=O)c1ccc(Br)o1,104.0,7.0,-4.6,106.0,13.1,0.2
COc1ccc(S(=O)(=O)N2CCC(NC(=O)N3CCOCC3)CC2)cc1,97.0,-3.0,0.4,96.0,-7.6,2.9
CCc1nccn1CCC(=O)NC1CCCc2c1cnn2-c1ccc(F)cc1F (centres undefined),71.0*[inhibitor],-22.0,-1.0,66.0*[inhibitor],-13.8,-1.5
O=C(NC(Cc1ccccc1)C(=O)O)/C(=C/c1ccccc1)NC(=O)c1cccc(Br)c1 (centres undefined),97.0,-1.0,-15.6,103.0,10.6,31.2*
COc1cc(C=NNc2ccc(S(=O)(=O)Nc3ccccc3C(=O)O)cc2[N+](=O)[O-])ccc1O,.,.,-122.4,.,14.4,22.2*
O=C(CS(=O)(=O)c1ccc(Cl)c(Cl)c1)Nc1ccccc1Cl,98.0,-2.0,-0.4,93.0,9.7,1.8
COc1ccc(S(=O)(=O)N2CCN(C(=O)c3cnc(C)cn3)CC2)cc1,102.0,5.0,4.7,107.0,-4.0,33.5*
CCc1ccc2c(CN3CCN(S(=O)(=O)c4ccccc4F)CC3)cc(=O)oc2c1,.,.,10.1,.,7.6,2.9
CCN(CC)CCOc1ccc2c(c1)C(=NO)c1cc(OCCN(CC)CC)ccc1-2,100.0,3.0,10.3,117.0,-7.5,2.7
Cc1ccc(N=Cc2cccc(O)c2O)c(C)c1,103.0,-6.0,-5.5,99.0,93.3*,4.2
Cn1cc(CN2CCC(n3nccc3NC(=O)c3ccccc3Cl)CC2)c2ccccc21,103.0,19.0,6.2,155.0*,19.1,4.7
C/C(C=NNC(=O)c1ccncc1)=C\c1ccco1,.,.,.,.,.,22.7*
C/C(=N/NC(=O)c1cccc(N2CCCC2=O)c1)c1ccc(Br)cc1,101.0,0.0,-1.0,105.0,6.5,.
CC1(C)Cc2c(sc3ncnc(NNC(=S)NCc4ccccc4)c23)CO1,132.0*,0.0,-4.9,108.0,-8.8,0.6
COC(=O)c1ccc(-c2cc(C(=O)O)c3cc4c(cc3n2)OCCO4)cc1,103.0,5.0,18.0,104.0,-19.3,i
C/C(CC(=O)Nc1cccc(Cl)c1Cl)=N\NC(=O)c1ccccc1N,104.0,3.0,6.6,84.0,13.2,.
COc1cccc(CNC(=O)[C@H](CC(C)C)NC(=O)N2CCn3c2nc2ccccc23)c1,104.0,0.0,12.5,99.0,10.7,2.9
O=C(Nc1ccnn1C1CCN(CC2CC=CCC2)CC1)c1ccccc1 (centres undefined),101.0,-2.0,-4.9,104.0,-4.1,3.8
C#CCOCCOCCOCCNc1nc(N2CCN(C(=O)Cn3cc(CCCCN)nn3)CC2)nc(N2CCN(C(=O)[C@H](C)n3cc(CCCN=C(N)N)nn3)CC2)n1,97.0,9.0,5.7,102.0,13.7,0.3
O=[N+]([O-])c1cc(-c2ccc(C(=S)N3CCOCC3)o2)ccc1Cl,107.0,7.0,-53.3,104.0,35.4,20.6*
COc1ccc(/C=C/C(=O)c2cc(F)ccc2OC(=O)c2ccccc2C)cc1OC,150.0*,0.0,-4.8,108.0,4.6,1.2
CCc1ccc(NC(=O)[C@H](NC(=O)[C@@H]2Cc3ccccc3CN2)c2ccccc2)cc1,101.0,0.0,7.4,102.0,11.7,2.7
COc1ccc(S(=O)(=O)NC(C)C(=O)Nc2ccccc2C(F)(F)F)cc1 (centres undefined),105.0,5.0,10.8,103.0,-20.5,1.9
CCCNC(=O)OC[C@H]1O[C@H](CCO/N=C(\C)CCN2CCc3nc(-c4ccccc4)c(-c4ccccc4)cc3C2)C=C[C@@H]1Oc1ccc(OC)cc1,107.0,1.0,29.5,112.0,52.8*,.
C#CCOCCOCCOCCNc1nc(N2CCN(C(=O)[C@H](C)n3cc(CCC(=O)O)nn3)CC2)nc(N2CCN(C(=O)[C@H](CCCCN)n3cc(CCCC)nn3)CC2)n1,.,.,.,.,.,-1.7
SMILES,MEKK3 PB1 HTS,MEKK2 mut-MEK5,UBC13 inh,MEKK2wt PB1 HTS,Apaf1 inhib,UCH37 inh
CCn1c(N2CCN(CC(=O)c3ccc(OC)cc3)CC2)nc2ccccc21,2.0*[inhibitor],-18.0,.,2.0*[inhibitor],.,2.6
CC1CCN(C(=O)CSc2nnc(Cn3c(=O)sc4ccccc43)n2C)CC1,89.0,-1.0,7.7,94.0,42.6*,0.9
COc1cc2c(cc1OC)CN(CC(=O)Nc1cccc([N+](=O)[O-])c1)CC2,108.0,10.0,1.0,110.0,32.1,-28.0
Cc1cc(C(F)(F)F)nn1CC(=O)N(C)C1CCCCC1,100.0,9.0,-1.5,102.0,9.5,32.0*
N#CCCN1CCN(Cc2ccccc2)CCC1=O,101.0,2.0,-1.2,105.0,-7.3,1.8
COc1ccc(N=CC2=C(Nc3ccc(OC)cc3)c3c(C)nn(-c4ccccn4)c3CC2)cc1,96.0,-2.0,-44.3,114.0,92.6*,.
CNc1ccccc1C(C)(C)c1cc(-c2cccc(Br)c2)no1,99.0,0.0,-3.4,9.0*,18.5,0.3
CCOc1ccccc1N1CCN(C(=O)CC(C)C)CC1,101.0,-2.0,4.1,98.0,-19.0,5.7
COc1cccc(-c2cc(=O)[nH][nH]2)c1,104.0,1.0,-7.2,97.0,23.6,1.9
Oc1cc(NCc2ccc(F)cc2)cc2cccnc12,.,.,8.8,.,13.0,3.1
OC[C@@H](O)[C@@H](O[C@H]1O[C@H](CO)[C@@H](O)[C@H](O)[C@H]1O)[C@H](O)[C@@H](O)CO,81.0,5.0,-5.4,-4.0*,-4.7,3.6
Cc1cc(C)c2oc(=O)cc(CN3CCN(Cc4ccc5c(c4)OCO5)CC3)c2c1,105.0,13.0,.,116.0,.,4.3
Cc1ccc(S(=O)(=O)Nc2cc(C(=O)NCCN(C)C)ccc2N2CCCCC2)cc1,101.0,19.0,17.3,117.0,15.4,-1.5
C#CCOCCOCCOCCNc1nc(N2CCN(C(=O)CCCCCCCCCCNC(=O)[C@H](CO)n3cc(CCCSC)nn3)CC2)nc(N2CCN(C(=O)CCCCCCCCCCNC(=O)[C@H](CCCCN)n3cc(C[C@@H](C)CC)nn3)CC2)n1,.,.,118.1*,.,68.2*,.
Cc1ccc(CN(Cc2cc3cccc(C)c3[nH]c2=O)C(=O)N(C)C)cc1,102.0,-4.0,1.2,97.0,14.0,1.9
C=CCN1C(=O)[C@H]2CCC=C[C@H]2[C@@H]1c1cccc(C)c1,.,.,.,.,8.3,23.8*
CCCCC(=Nc1ccc(N)cc1)C1=C(O)C(C(=O)OC)C(C)(C)CC1=O (centres undefined),94.0,-9.0,-28.6,90.0,61.6*,4.5
CC(=O)N1CCc2c(sc(NC(=O)c3cccc(N4C(=O)CCC4=O)c3)c2C(N)=O)C1,104.0,8.0,-12.6,101.0,57.0*,12.1
COc1ccc2c(c1)c(C(=O)NN=Cc1cccc(O)c1)c(C)n2C,.,.,.,.,.,7.9
CN(C(=O)C12CC3CC(CC(C3)C1)C2)C1(C)CCS(=O)(=O)C1 (centres undefined),108.0,3.0,-2.3,108.0,0.9,30.1*
CC1(OC(=O)c2cccs2)C(=O)C=C2C=C3CCCN3C=C2C1=O (centres undefined),110.0,4.0,-105.3,121.0,61.8*,5.1
